Reference: ChEMBL document CHEMBL3091351, “The 3,7-diazabicyclo[3.3.1]nonane scaffold for subtype selective nicotinic acetylcholine receptor (nAChR) ligands. Part 1: the influence of different hydrogen bond acceptor systems on alkyl and (hetero)aryl substituents” (Bioorg Med Chem, 2013)
Calls of active or inactive are those of the source. The rule behind the calls is not given here.

How the values were obtained:
[1] = molecular target: T1, Nicotinic acetylcholine receptor alpha1/beta1/epsilon/delta (Mus musculus) (UniProt P04756+P09690+P02716+P20782); assay: Agonist activity at mouse alpha1beta1epsilondelta nAChR expressed in Xenopus laevis oocytes at 10 uM incubated for 8 secs followed by compound washout for 241 secs by Two-electrode voltage clamp assay; type: cell-based
How it was run: (§1)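 Stage V oocytes, defolliculated with collagenase, injected with 5–20 ng subunit cRNA and recorded 1–7 days later. Two-electrode clamp at −60 mV in Ringer's with 1 µM atropine, pH 7.2. Perfusion 2 ml/min for α7, 4 ml/min for the others. Test applications were bracketed by ACh controls (30 µM α1β1εδ, 60 µM α7, 100 µM α3β4, 30 µM α4β2).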

[2] = molecular target: T2, Neuronal acetylcholine receptor; alpha3/beta4 (Homo sapiens) (UniProt P30926+P32297); assay: Agonist activity at human alpha3beta4 nAChR expressed in Xenopus laevis oocytes at 10 uM incubated for 8 secs followed by compound washout for 241 secs by Two-electrode voltage clamp assay; type: cell-based; how it was run: as §1
[3] = molecular target: Neuronal acetylcholine receptor subunit alpha-7 (Homo sapiens) (UniProt P36544); assay: Agonist activity at human alpha7 nAChR expressed in Xenopus laevis oocytes at 10 uM incubated for 12 secs followed by compound washout for 181 secs by Two-electrode voltage clamp assay; type: cell-based; how it was run: as §1
[4] = molecular target: T3, Neuronal acetylcholine receptor subunit alpha-7 (Rattus norvegicus, UniProt Q05941); assay: Displacement of [3H]methyllycaconitine from alpha7 nAChR in Sprague-Dawley rat brain membrane fraction after 2 hrs by liquid scintillation counting analysis; type: cell membranes
How it was run: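 Competition binding on rat forebrain P2 membranes (60–70 µg protein) with [3H]MLA across 6–9 test concentrations. Incubation 120 min at 22 °C; 1 µM MLA defined non-specific binding. Samples filtered on PEI-presoaked glass fibre, scintillation-counted; duplicate to quadruplicate, 2–10 independent experiments.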

[5] = molecular target: T4, Neuronal acetylcholine receptor; alpha4/beta2 (Homo sapiens, UniProt P17787+P43681); assay: Displacement of [3H]nicotine from alpha4beta2 nAChR expressed in human SH-EP1 clonal cell membranes after 2 to 3 hrs by liquid scintillation counting analysis
[6] = molecular target: T5, Neuronal acetylcholine receptor; alpha4/beta2 (Rattus norvegicus, UniProt P09483+P12390); assay: Displacement of [3H]nicotine from alpha4beta2 nAChR in Sprague-Dawley rat brain membrane fraction after 2 to 3 hrs by liquid scintillation counting analysis; type: cell membranes
[7] = molecular target: T3, Neuronal acetylcholine receptor subunit alpha-7; assay: Displacement of [3H]methyllycaconitine from alpha7 nAChR in Sprague-Dawley rat forebrain P2 fraction after 90 mins by liquid scintillation counting analysis
[8] = Displacement of [3H]epibatidine from alpha3beta4 nAChR in calf adrenal membranes fraction after 90 mins by liquid scintillation counting analysis; type: cell membranes, Bos taurus
How it was run: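 Calf adrenal membranes (60–70 µg) in HSS buffer with 0.5 nM (±)-[3H]epibatidine, 6–9 test concentrations, 90 min at 22 °C. Non-specific binding with 300 µM (−)-nicotine. PEI-presoaked glass fibre filtration, liquid scintillation read-out; duplicate to quadruplicate, 2–10 independent experiments.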

[9] = molecular target: T5, Neuronal acetylcholine receptor; alpha4/beta2; assay: Displacement of [3H]epibatidine from alpha4beta2 nAChR in Sprague-Dawley rat forebrain P2 fraction after 90 mins by liquid scintillation counting analysis
How it was run: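 Rat forebrain P2 membranes (60 µg protein) in HSS buffer with 0.5 nM (±)-[3H]epibatidine and 6–9 test concentrations. Incubated 90 min at 22 °C; non-specific binding defined with 300 µM (−)-nicotine. Filtered through PEI-presoaked glass fibre filters and counted by liquid scintillation. Run in duplicate to quadruplicate, with 2–10 independent experiments.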

[10] = Binding affinity to (alpha1)2beta1gammadelta nAChR (unknown origin); parameters: species or system Homo sapiens
[11] = molecular target: T4, Neuronal acetylcholine receptor; alpha4/beta2; assay: Agonist activity at human alpha4beta2 nAChR expressed in Xenopus laevis oocytes at 10 uM incubated for 8 secs followed by compound washout for 241 secs by Two-electrode voltage clamp assay; type: cell-based; how it was run: as §1
[12] = Displacement of [3H]epibatidine from (alpha1)2beta1gammadelta nAChR in Torpedo californica electroplax after 90 mins by liquid scintillation counting analysis; parameters: species or system Tetronarce californica
How it was run: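 Torpedo californica electroplax membranes (60–70 µg) incubated with (±)-[3H]epibatidine and 6–9 test concentrations in HSS buffer, 90 min at 22 °C. 300 µM (−)-nicotine defined non-specific binding. PEI-presoaked glass fibre filtration, scintillation counting; duplicate to quadruplicate, 2–10 independent experiments.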

[13] = molecular target: T2, Neuronal acetylcholine receptor; alpha3/beta4 (Homo sapiens); assay: Antagonist activity at human alpha3beta4 nAChR expressed in Xenopus laevis oocytes assessed as inhibition of acetylcholine-induced effect at 10 uM incubated for 8 secs followed by compound washout for 241 secs by Two-electrode voltage clamp assay; type: cell-based
How it was run: (§2)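 Oocytes injected with 50 nl of 5–20 ng subunit cRNA and recorded 1–7 days later. Two-electrode voltage clamp at −60 mV, with perfusion at 4 ml/min in Ringer's solution (pH 7.2, 1 µM atropine). Each recording ran two ACh controls, then compound co-applied with ACh, then a follow-up ACh control. Applications lasted 8 s with a 241 s washout. Control ACh was 100 µM for α3β4 and 30 µM for α4β2.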

[14] = molecular target: T4, Neuronal acetylcholine receptor; alpha4/beta2; assay: Antagonist activity at human alpha4beta2 nAChR expressed in Xenopus laevis oocytes assessed as inhibition of acetylcholine-induced effect at 10 uM incubated for 8 secs followed by compound washout for 241 secs by Two-electrode voltage clamp assay; type: cell-based; how it was run: as §2
[15] = molecular target: Neuronal acetylcholine receptor subunit alpha-7 (Homo sapiens) (UniProt P36544); assay: Partial agonist activity at human alpha7 nAChR expressed in Xenopus laevis oocytes at 10 uM incubated for 12 secs followed by compound washout for 181 secs by Two-electrode voltage clamp assay; type: cell-based
How it was run: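 α7-expressing oocytes injected with 50 nl of 5–20 ng cRNA and recorded 1–7 days later. Clamped at −60 mV and perfused at 2 ml/min with Ringer's solution (pH 7.2, 1 µM atropine). Two 60 µM ACh control applications, then a compound application, then a follow-up ACh control. Applications lasted 12 s with a 181 s washout.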

[16] = molecular target: T2, Neuronal acetylcholine receptor; alpha3/beta4 (Homo sapiens); assay: Partial agonist activity at human alpha3beta4 nAChR expressed in Xenopus laevis oocytes at 10 uM incubated for 8 secs followed by compound washout for 241 secs by Two-electrode voltage clamp assay; type: cell-based
How it was run: (§3)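 Oocytes injected with 50 nl of 5–20 ng subunit cRNA and recorded 1–7 days later. Two-electrode voltage clamp at −60 mV, with perfusion at 4 ml/min in Ringer's solution (pH 7.2, 1 µM atropine). Two initial ACh control applications, then a compound application, then a follow-up ACh control. Applications lasted 8 s with a 241 s washout. Control ACh was 100 µM for α3β4 and 30 µM for α4β2.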

[17] = molecular target: T4, Neuronal acetylcholine receptor; alpha4/beta2; assay: Partial agonist activity at human alpha4beta2 nAChR expressed in Xenopus laevis oocytes at 10 uM incubated for 8 secs followed by compound washout for 241 secs by Two-electrode voltage clamp assay; type: cell-based; how it was run: as §3
[18] = molecular target: Neuronal acetylcholine receptor subunit alpha-7 (Homo sapiens) (UniProt P36544); assay: Antagonist activity at human alpha7 nAChR expressed in Xenopus laevis oocytes assessed as inhibition of acetylcholine-induced effect at 10 uM incubated for 12 secs followed by compound washout for 181 secs by Two-electrode voltage clamp assay; type: cell-based
How it was run: (§4)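 Oocytes clamped at −60 mV, perfused with Ringer's plus 1 µM atropine, pH 7.2. After two control ACh applications, the compound was co-applied with control ACh (60 µM for α7, 30 µM for α1β1εδ), followed by one further ACh control to gauge rundown. α7 used 2 ml/min perfusion; muscle subtype used 4 ml/min.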

[19] = molecular target: T2, Neuronal acetylcholine receptor; alpha3/beta4 (Homo sapiens); assay: Agonist activity at human alpha3beta4 nAChR expressed in Xenopus laevis oocytes at 1 uM incubated for 8 secs followed by compound washout for 241 secs by Two-electrode voltage clamp assay; type: cell-based; how it was run: as §1
[20] = molecular target: Neuronal acetylcholine receptor subunit alpha-7 (Homo sapiens) (UniProt P36544); assay: Agonist activity at human alpha7 nAChR expressed in Xenopus laevis oocytes at 1 uM incubated for 12 secs followed by compound washout for 181 secs by Two-electrode voltage clamp assay; type: cell-based; how it was run: as §1
[21] = molecular target: T1, Nicotinic acetylcholine receptor alpha1/beta1/epsilon/delta (Mus musculus); assay: Agonist activity at mouse alpha1beta1epsilondelta nAChR expressed in Xenopus laevis oocytes at 1 uM incubated for 8 secs followed by compound washout for 241 secs by Two-electrode voltage clamp assay; type: cell-based; how it was run: as §1
[22] = molecular target: T4, Neuronal acetylcholine receptor; alpha4/beta2; assay: Agonist activity at human alpha4beta2 nAChR expressed in Xenopus laevis oocytes at 1 uM incubated for 8 secs followed by compound washout for 241 secs by Two-electrode voltage clamp assay; type: cell-based; how it was run: as §1
[23] = molecular target: T1, Nicotinic acetylcholine receptor alpha1/beta1/epsilon/delta (Mus musculus); assay: Antagonist activity at mouse alpha1beta1epsilondelta nAChR expressed in Xenopus laevis oocytes assessed as inhibition of acetylcholine-induced effect at 10 uM incubated for 8 secs followed by compound washout for 241 secs by Two-electrode voltage clamp assay; type: cell-based; how it was run: as §4

T5 sequence (P09483 whole entry): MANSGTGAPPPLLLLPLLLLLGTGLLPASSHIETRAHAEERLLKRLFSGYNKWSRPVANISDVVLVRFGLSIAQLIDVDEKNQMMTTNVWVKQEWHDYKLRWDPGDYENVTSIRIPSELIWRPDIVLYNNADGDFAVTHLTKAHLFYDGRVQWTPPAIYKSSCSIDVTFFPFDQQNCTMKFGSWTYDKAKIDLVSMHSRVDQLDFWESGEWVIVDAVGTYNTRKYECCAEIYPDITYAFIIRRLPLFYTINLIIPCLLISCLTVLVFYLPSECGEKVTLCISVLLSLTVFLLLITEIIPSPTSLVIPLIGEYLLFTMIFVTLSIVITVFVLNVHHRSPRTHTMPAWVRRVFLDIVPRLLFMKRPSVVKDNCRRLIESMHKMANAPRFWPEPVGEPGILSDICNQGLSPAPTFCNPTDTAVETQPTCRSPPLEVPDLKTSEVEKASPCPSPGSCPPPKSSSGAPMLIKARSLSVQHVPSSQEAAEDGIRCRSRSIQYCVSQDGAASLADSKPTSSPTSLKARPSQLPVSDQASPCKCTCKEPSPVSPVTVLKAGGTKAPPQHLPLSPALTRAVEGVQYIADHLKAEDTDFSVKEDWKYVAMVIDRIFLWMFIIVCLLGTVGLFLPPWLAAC
T5 sequence (P12390 whole entry): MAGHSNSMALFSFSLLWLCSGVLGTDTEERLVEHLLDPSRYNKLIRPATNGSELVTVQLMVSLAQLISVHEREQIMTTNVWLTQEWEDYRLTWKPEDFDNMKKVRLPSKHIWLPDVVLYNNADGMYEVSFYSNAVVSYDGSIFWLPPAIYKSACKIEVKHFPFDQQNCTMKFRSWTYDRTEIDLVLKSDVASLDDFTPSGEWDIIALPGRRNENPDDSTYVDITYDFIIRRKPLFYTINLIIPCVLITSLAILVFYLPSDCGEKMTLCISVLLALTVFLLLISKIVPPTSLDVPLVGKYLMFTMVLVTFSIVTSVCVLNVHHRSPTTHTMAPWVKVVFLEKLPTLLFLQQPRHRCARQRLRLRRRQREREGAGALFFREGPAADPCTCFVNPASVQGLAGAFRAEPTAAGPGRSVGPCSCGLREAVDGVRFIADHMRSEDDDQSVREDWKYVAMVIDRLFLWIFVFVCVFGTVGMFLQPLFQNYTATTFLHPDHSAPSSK
T3 sequence (Q05941 whole entry): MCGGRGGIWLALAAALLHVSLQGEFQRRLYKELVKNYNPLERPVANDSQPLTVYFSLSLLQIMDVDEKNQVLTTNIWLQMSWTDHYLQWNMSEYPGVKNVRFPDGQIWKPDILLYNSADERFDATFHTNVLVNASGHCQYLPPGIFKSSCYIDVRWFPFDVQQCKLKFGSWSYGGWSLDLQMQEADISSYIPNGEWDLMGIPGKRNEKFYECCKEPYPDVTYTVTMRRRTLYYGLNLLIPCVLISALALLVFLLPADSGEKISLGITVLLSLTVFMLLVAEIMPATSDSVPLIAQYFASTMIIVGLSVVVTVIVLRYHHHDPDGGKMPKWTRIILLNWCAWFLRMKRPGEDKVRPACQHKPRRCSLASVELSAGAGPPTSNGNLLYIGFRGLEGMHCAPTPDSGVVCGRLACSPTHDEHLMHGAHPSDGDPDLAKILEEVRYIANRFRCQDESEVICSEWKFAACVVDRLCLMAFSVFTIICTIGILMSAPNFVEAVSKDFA
T4 sequence (P17787 whole entry): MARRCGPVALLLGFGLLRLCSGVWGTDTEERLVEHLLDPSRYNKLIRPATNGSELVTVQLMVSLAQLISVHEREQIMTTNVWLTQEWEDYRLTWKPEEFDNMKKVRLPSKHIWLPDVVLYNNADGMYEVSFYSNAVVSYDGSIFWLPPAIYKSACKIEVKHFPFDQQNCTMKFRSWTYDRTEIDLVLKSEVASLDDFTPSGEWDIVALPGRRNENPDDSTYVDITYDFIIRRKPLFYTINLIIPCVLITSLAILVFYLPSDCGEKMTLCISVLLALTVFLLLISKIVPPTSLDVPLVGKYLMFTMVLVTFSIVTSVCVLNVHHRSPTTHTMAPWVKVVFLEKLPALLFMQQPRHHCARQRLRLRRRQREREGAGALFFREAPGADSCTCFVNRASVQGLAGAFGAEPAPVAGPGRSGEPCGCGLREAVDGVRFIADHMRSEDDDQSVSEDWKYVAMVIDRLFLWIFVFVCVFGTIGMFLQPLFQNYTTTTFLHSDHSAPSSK
T4 sequence (P43681 whole entry): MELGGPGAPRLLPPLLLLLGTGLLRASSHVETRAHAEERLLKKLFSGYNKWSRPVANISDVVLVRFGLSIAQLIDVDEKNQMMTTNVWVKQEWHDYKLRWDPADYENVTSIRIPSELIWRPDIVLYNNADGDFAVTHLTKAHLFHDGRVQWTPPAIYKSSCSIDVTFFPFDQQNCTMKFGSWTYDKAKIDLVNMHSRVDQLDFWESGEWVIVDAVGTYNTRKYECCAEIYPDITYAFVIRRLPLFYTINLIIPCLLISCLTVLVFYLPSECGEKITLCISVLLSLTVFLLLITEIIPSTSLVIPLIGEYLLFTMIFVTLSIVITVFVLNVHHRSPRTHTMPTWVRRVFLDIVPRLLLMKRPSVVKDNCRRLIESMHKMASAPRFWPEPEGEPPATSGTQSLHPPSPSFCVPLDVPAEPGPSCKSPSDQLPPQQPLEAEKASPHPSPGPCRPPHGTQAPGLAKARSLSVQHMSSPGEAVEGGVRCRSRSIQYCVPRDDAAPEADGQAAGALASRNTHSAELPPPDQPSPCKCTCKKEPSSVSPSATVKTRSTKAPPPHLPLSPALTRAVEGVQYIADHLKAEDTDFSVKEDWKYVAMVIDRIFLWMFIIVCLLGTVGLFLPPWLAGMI
Neuronal acetylcholine receptor subunit alpha-7 (Homo sapiens), sequence (P36544 whole entry, the tested form may be a part): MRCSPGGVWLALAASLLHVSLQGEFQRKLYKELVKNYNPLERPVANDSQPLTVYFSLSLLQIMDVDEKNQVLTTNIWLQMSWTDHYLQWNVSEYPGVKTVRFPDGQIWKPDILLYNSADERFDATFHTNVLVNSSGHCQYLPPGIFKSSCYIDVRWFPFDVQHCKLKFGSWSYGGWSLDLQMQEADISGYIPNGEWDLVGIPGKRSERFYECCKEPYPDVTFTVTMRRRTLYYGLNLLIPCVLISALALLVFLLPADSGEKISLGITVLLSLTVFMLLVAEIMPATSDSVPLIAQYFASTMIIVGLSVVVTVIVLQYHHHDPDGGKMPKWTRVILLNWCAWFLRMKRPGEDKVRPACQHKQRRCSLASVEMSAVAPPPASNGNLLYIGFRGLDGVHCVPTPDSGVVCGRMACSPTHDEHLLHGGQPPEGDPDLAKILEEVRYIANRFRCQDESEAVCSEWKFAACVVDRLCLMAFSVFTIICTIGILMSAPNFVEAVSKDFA

Row | Structure (SMILES) | Activity [2] | Ki [4] [nM] | Ki [5] [nM] | Ki [6] [nM] | Ki [7] [nM] | Ki [8] [nM] | Ki [9] [nM] | Ki [12] [nM] | other results
1 | CC(=O)N1C[C@@H]2CNC[C@@H](C2)C1 | Active | 3280 | 20.2 | 18.7 | 636 | 664 | 5.6 |  | Activity [1]: inactive; Activity [3]: Active
2 | O=C1CCCC2[C@H]3CNC[C@H](C3)CN12 (stereo not given in full) |  |  |  |  |  |  |  |  | Ki [10]: 19000 nM
3 | CN1C[C@@H]2C[C@H](C1)C1CCCC(=O)N1C2 (stereo not given in full) |  |  |  |  |  |  |  |  | Ki [10]: > 50000 nM
4 | CCCC(=O)N1C[C@@H]2CNC[C@@H](C2)C1 | Active | 230 | 2.9 | 8.1 | > 1000 | 266 | 3.6 | > 5000 | Activity [11]: Active; Activity [1]: inactive; Activity [3]: Active
5 | O=C(c1ccc(-c2ccccc2)cc1)N1C[C@@H]2CNC[C@@H](C2)C1 |  |  |  |  |  | 1090 | 39.9 |  | Activity [13]: Active; Activity [14]: Active; Activity [15]: Active; Activity [16]: Active; Activity [17]: Active; Activity [18]: Active
6 | CC(C)C(=O)N1C[C@@H]2CNC[C@@H](C2)C1 |  | 645 | 44.4 | 102 | > 5000 | 828 | 50.3 |  | 
7 | C1NCC2CNCC1C2 | Active |  |  |  | > 1000 | > 1000 | 600 | > 1000 | Activity [19]: Active; Activity [20]: Active; Activity [21]: Active; Activity [22]: Active; Activity [3]: Active
8 | CCC(=O)N1C[C@@H]2CNC[C@@H](C2)C1 | Active | 795 | 10.4 | 12.2 | > 2000 | 329 | 4.5 | > 1000 | Activity [3]: Active
9 | O=C(c1cncc(Br)c1)N1C[C@@H]2CNC[C@@H](C2)C1 |  |  |  |  | > 10000 | > 5000 | 292 | > 10000 | 
10 | N#Cc1ccc(C(=O)N2C[C@@H]3CNC[C@@H](C3)C2)cc1 |  |  |  |  | > 10000 | > 10000 | 20.7 | > 5000 | 
11 | O=C(c1ccccc1[N+](=O)[O-])N1C[C@@H]2CNC[C@@H](C2)C1 |  |  |  |  | > 10000 | > 10000 | > 10000 | > 10000 | 
12 | O=C(c1cccs1)N1C[C@@H]2CNC[C@@H](C2)C1 |  |  |  |  | > 10000 | > 10000 | 17.6 | > 10000 | 
13 | O=C(c1ccco1)N1C[C@@H]2CNC[C@@H](C2)C1 |  | 15000 | 9.9 | 31 |  | 2240 | 21.4 | > 10000 | 
14 | CC(C)(C)c1ccc(C(=O)N2C[C@@H]3CNC[C@@H](C3)C2)cc1 |  |  |  |  | > 10000 | > 10000 | > 10000 | > 10000 | 
15 | O=C(CC1CCCC1)N1C[C@@H]2CNC[C@@H](C2)C1 | inactive |  |  |  |  |  | 43.5 |  | Activity [23]: Active; Activity [18]: Active
16 | O=C(c1ccc(F)cc1)N1C[C@@H]2CNC[C@@H](C2)C1 |  |  |  |  | > 10000 | > 10000 | 197 | > 10000 | 
17 | O=C(C1CCCC1)N1C[C@@H]2CNC[C@@H](C2)C1 | inactive | 211 | 20.2 | 26.6 |  |  | 10.8 |  | Activity [1]: inactive; Activity [3]: Active
18 | c1ccc(CN2C[C@@H]3CNC[C@@H](C3)C2)cc1 |  |  |  |  | > 5000 | 570 | > 10000 | > 10000 | 
